These results are taken from ChEMBL document CHEMBL2086325, “Suppression of autoimmune arthritis by Celastrus-derived Celastrol through modulation of pro-inflammatory chemokines” (Bioorg Med Chem, 2012).

The source made the active and inactive calls. The rule behind the calls is not given here.

The test system of data set [1] is Rattus norvegicus. The experiment in a line: Antiarthritic effect in Lewis rat adjuvant-induced arthritis model serum assessed as reduction in IL-1beta production at 200 ug, ip starting from arthritis onset and continued uninterrupted until study end by cytokine multiplex assay. In kind it is functional, organism-based. In short, it runs like this: (§1)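 Arthritic Lewis rats (Mtb 1.5 mg s.c. in mineral oil) were given 200 μg/rat i.p. daily from onset until the day before harvest; controls received DMSO/PBS vehicle. On d 18, blood was taken by cardiac puncture after euthanasia and serum stored at −80 °C. Serum pooled from 4 rats was assayed in triplicate by multiplex.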

Data set [2] has as its system Rattus norvegicus. Briefly: Antiarthritic effect in Lewis rat adjuvant-induced arthritis model spleen adherent cells restimulated with sonicated Mtb post isolation assessed as reduction in IL-1beta production at 200 ug, ip starting from arthritis onset and continued uninterrupted until study end by cytokine multiplex assay. In kind it is functional, organism-based. The essentials:
(§2)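 Mtb-immunized male Lewis rats were dosed 200 μg/rat i.p. daily from arthritis onset (vehicle: 1.2% DMSO/PBS). Spleen adherent cells were prepared on d 18, plated at 1.5 × 10^6/well in 2% FBS medium and restimulated with sonicated Mtb (10 μg/ml) for 24 h. Supernatant chemokines and cytokines were measured by Luminex multiplex. Mean ± SD of triplicates from 4–5 rats.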

Data set [3] concerns Rattus norvegicus. Briefly: Toxicity in Lewis rat adjuvant-induced arthritis model serum assessed as increase in MCP1 production at 200 ug, ip starting from arthritis onset and continued uninterrupted until study end by cytokine multiplex assay. As to conditions: in vivo. Format: organism-based. In short, it runs like this:
as §1

For data set [4], the system named is Rattus norvegicus. Briefly: Antiarthritic effect in Lewis rat adjuvant-induced arthritis model lymph node cells restimulated with sonicated Mtb post isolation assessed as reduction in MIP-1alpha production at 200 ug, ip starting from arthritis onset and continued uninterrupted until study end by cytokine multiplex assay. In kind it is functional, organism-based. In short, it runs like this:
(§3)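 Male Lewis rats were immunized s.c. with heat-killed Mtb H37Ra (1.5 mg/rat) in mineral oil. From arthritis onset they received 200 μg/rat i.p. daily (DMSO stock diluted in PBS); controls got 1.2% DMSO in PBS. On d 18, draining lymph node or synovial-infiltrating cells were cultured at 1.5 × 10^6/well in 2% FBS medium ± sonicated Mtb (10 μg/ml) for 24 h. Supernatants were analysed by multiplex.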

Data set [5] deals with Rattus norvegicus. Briefly: Antiarthritic effect in Lewis rat adjuvant-induced arthritis model lymph node cells restimulated with sonicated Mtb post isolation assessed as reduction in TNFalpha production at 200 ug, ip starting from arthritis onset and continued uninterrupted until study end by cytokine multiplex assay. Format: functional, organism-based. The essentials:
as §3

The test system of data set [6] is Rattus norvegicus. Briefly: Antiarthritic effect in Lewis rat adjuvant-induced arthritis model spleen adherent cells restimulated with sonicated Mtb post isolation assessed as reduction in CXCR4 expression at 200 ug, ip starting from arthritis onset and continued uninterrupted until study end by qPCR. In kind it is functional, organism-based. The essentials:
(§4)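 From onset of Mtb-induced arthritis, rats received 200 μg/rat i.p. daily or vehicle. Spleen adherent cells harvested on d 18 (1.5–2.0 × 10^6 cells/well) were cultured in medium or with sonicated Mtb (10 μg/ml) for 24 h. Receptor mRNA was quantified by qPCR after TRIzol RNA isolation and cDNA synthesis, normalized to HGPRT and reported as relative message.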
In general terms: In qPCR the cycle at which signal appears reflects the starting amount.

In data set [7] the test system is Rattus norvegicus. Briefly: Antiarthritic effect in Lewis rat adjuvant-induced arthritis model spleen adherent cells restimulated with sonicated Mtb post isolation assessed as reduction in CCR3 expression at 200 ug, ip starting from arthritis onset and continued uninterrupted until study end by qPCR. In kind it is functional, organism-based. The essentials:
as §4

The species entered for data set [8] is Rattus norvegicus. The experiment in a line: Antiarthritic effect in sonicated Mtb-stimulated spleen adherent cells isolated from Lewis rat adjuvant-induced arthritis model assessed as reduction in GRO/KC production pre-incubated with compound for 30 mins before stimulation with sonicated-Mtb for 48 hrs by multiplex assay. In kind it is functional, tissue-based.

Data set [9] in a line: Increase in CCR1 protein surface expression in sonicated Mtb-stimulated spleen adherent cells isolated Inhibition of cell migration of RANTES-stimulated spleen adherent cells isolated from Lewis rat adjuvant-induced arthritis model at 0. 3 uM by Transwell cell migration assay. In kind it is functional. In short, it runs like this: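 Transwell assay with 8-μm polycarbonate inserts. Spleen adherent cells (1 × 10^6) from arthritic rats were placed in the upper chamber; the lower chamber held serum-free RPMI with RANTES (50 ng/ml) ± compound (0.1, 0.3 μM). Cells migrated 24 h at 37 °C, 5% CO2. Lower-surface cells were fixed in 4% formaldehyde, DAPI-stained, imaged at 10× and counted by image analysis. RANTES alone was set as 100%.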

For data set [10], the species on record is Rattus norvegicus. The experiment in a line: Antiarthritic effect in IL-1beta-stimulatedspleen adherent cells isolated from Lewis rat adjuvant-induced arthritis model assessed as reduction in MIP-1alpha production pre-incubated with compound for 30 mins before stimulation with IL-1beta for 48 hrs by multiplex assay. In kind it is functional, tissue-based. The settings on record: Spleen.

Data set [11] has as its system Rattus norvegicus. The experiment in a line: Antiarthritic effect in Lewis rat adjuvant-induced arthritis model spleen adherent cells restimulated with sonicated Mtb post isolation assessed as reduction in IL6 production at 200 ug, ip starting from arthritis onset and continued uninterrupted until study end by cytokine multiplex assay. In kind it is functional, organism-based. In short, it runs like this: as §2

The subject of data set [12] is Rattus norvegicus. Briefly: Antiarthritic effect in Lewis rat adjuvant-induced arthritis model spleen adherent cells restimulated with sonicated Mtb post isolation assessed as reduction in MIP-1alpha production at 200 ug, ip starting from arthritis onset and continued uninterrupted until study end by cytokine multiplex assay. Format: functional, organism-based. In short, it runs like this:
as §2

Data set [13] is filed under the species Rattus norvegicus. Briefly: Antiarthritic effect in sonicated Mtb-stimulated spleen adherent cells isolated from Lewis rat adjuvant-induced arthritis model assessed as reduction in MCP1 production pre-incubated with compound for 30 mins before stimulation with sonicated-Mtb for 48 hrs by multiplex assay. In kind it is functional, tissue-based.
For data set [14], the system named is Rattus norvegicus. The experiment in a line: Antiarthritic effect in Lewis rat adjuvant-induced arthritis model lymph node cells restimulated with sonicated Mtb post isolation assessed as reduction in MCP1 production at 200 ug, ip starting from arthritis onset and continued uninterrupted until study end by cytokine multiplex assay. In kind it is functional, organism-based. In short, it runs like this:
as §3

Data set [15] relates to Rattus norvegicus. The experiment in a line: Antiarthritic effect in Lewis rat adjuvant-induced arthritis model spleen adherent cells restimulated with sonicated Mtb post isolation assessed as reduction in CCR2 expression at 200 ug, ip starting from arthritis onset and continued uninterrupted until study end by qPCR. In kind it is functional, organism-based. In short, it runs like this:
as §4

Data set [16] concerns Rattus norvegicus. The experiment in a line: Antiarthritic effect in Lewis rat adjuvant-induced arthritis model lymph node cells restimulated with sonicated Mtb post isolation assessed as reduction in GRO/KC production at 200 ug, ip starting from arthritis onset and continued uninterrupted until study end by cytokine multiplex assay. In kind it is functional, organism-based. In short, it runs like this:
as §3

In data set [17] the test system is Rattus norvegicus. Briefly: Antiarthritic effect in Lewis rat adjuvant-induced arthritis model spleen adherent cells restimulated with sonicated Mtb post isolation assessed as reduction in CCR5 expression at 200 ug, ip starting from arthritis onset and continued uninterrupted until study end by qPCR. Format: functional, organism-based. The essentials:
as §4

The subject of data set [18] is Rattus norvegicus. Briefly: Antiarthritic effect in Lewis rat adjuvant-induced arthritis model lymph node cells restimulated with sonicated Mtb post isolation assessed as reduction in IL6 production at 200 ug, ip starting from arthritis onset and continued uninterrupted until study end by cytokine multiplex assay. Format: functional, organism-based. The essentials: as §3

The species entered for data set [19] is Rattus norvegicus. Briefly: Antiarthritic effect in IL-1beta-stimulatedspleen adherent cells isolated from Lewis rat adjuvant-induced arthritis model assessed as reduction in RANTES production pre-incubated with compound for 30 mins before stimulation with IL-1beta for 48 hrs by multiplex assay. Format: functional, tissue-based. As to conditions: Spleen.

Data set [20] has as its system Rattus norvegicus. Briefly: Antiarthritic effect in Lewis rat adjuvant-induced arthritis model spleen adherent cells restimulated with sonicated Mtb post isolation assessed as reduction in CCR6 expression at 200 ug, ip starting from arthritis onset and continued uninterrupted until study end by qPCR. Format: functional, organism-based. In short, it runs like this:
as §4

The test system of data set [21] is Rattus norvegicus. Briefly: Antiarthritic effect in Lewis rat adjuvant-induced arthritis model serum assessed as reduction in TNFalpha production at 200 ug, ip starting from arthritis onset and continued uninterrupted until study end by cytokine multiplex assay. Format: functional, organism-based. In short, it runs like this:
as §1

The species entered for data set [22] is Rattus norvegicus. The experiment in a line: Antiarthritic effect in IL-1beta-stimulatedspleen adherent cells isolated from Lewis rat adjuvant-induced arthritis model assessed as reduction in IL6 production pre-incubated with compound for 30 mins before stimulation with IL-1beta for 48 hrs by multiplex assay. Format: functional, tissue-based. The settings on record: Spleen.

As to `CC1=C(O)C(=O)C=C2C1=CC=C1[C@@]2(C)CC[C@@]2(C)[C@@H]3C[C@](C)(C(=O)O)CC[C@]3(C)CC[C@]12C` [CELASTROL], the result in the data set with Rattus norvegicus [1], with Rattus norvegicus [2], in the data set with Rattus norvegicus [6], in the data set with Rattus norvegicus [7], in the data set with Rattus norvegicus [15] and in the data set on Rattus norvegicus [17] was Active. In addition, the result in the data set on Rattus norvegicus [20] and in the data set with Rattus norvegicus [21] was Active. Further, the Activity result with Rattus norvegicus [3] is “Toxic”; in the data set filed under Rattus norvegicus [8], “Dose-dependent effect”; in the data set listed under Rattus norvegicus [10], “Dose-dependent effect”; in the data set listed under Rattus norvegicus [13], “Dose-dependent effect”; in the data set filed under Rattus norvegicus [19], “Dose-dependent effect”; in the data set filed under Rattus norvegicus [22] it was “Dose-dependent effect”. In addition, the outcome with Rattus norvegicus [4], in the data set with Rattus norvegicus [5], with Rattus norvegicus [11], in the data set on Rattus norvegicus [12], in the data set with Rattus norvegicus [14] and in the data set on Rattus norvegicus [16] was inactive. In addition, the outcome in the data set with Rattus norvegicus [18] was inactive. Further, in [9], the “inhibition (INH)” value came to 63%.
